Shown are actives, neighbours in structure and some others; about 2.2% of the full set was active somewhere.
PfM18AAP inh: blocks P. falciparum M18 aspartyl aminopeptidase; recombinant PfM18AAP, H-Glu-NHMec fluorogenic cleavage; inhibition, % at 7.35 µM; hit rate 1.2% among 290,000; AID 1822;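 active means inhibition above the campaign mean inhibition over all tested compounds plus 3 SD, cut at about 28% in these data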;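 further: 0% = plate median of test compound wells and 100% = 2 mM ZnCl2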
PfGluPho inh: PfG6PD (Plasmodium falciparum) enzyme inhibition; hit rate 0.78% among 350,000; PfGluPho enzyme, NADPH resazurin-diaphorase fluorescence; inhibition, % at 20 µM;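 active means inhibition reaching at least a set limit at 20 µM in the primary screen, cut at about 59% in these data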;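 further: 0% = DMSO wells with substrate and 100% = DMSO wells lacking glucose-6-phosphate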
Neddyl block: inhibitors of human cullin neddylation | P61081+Q13564 | TR-FRET cullin neddylation, biochemical | inhibition, % at 25 µM | hit rate 0.58% among 360,000; in the data active means inhibition above about 36%
HKDC1 inhibitor: HKDC1 (human) hexokinase inhibition | Q2TB90 | inhibition, % at 20 µM | hit rate 0.16% among 340,000 | recombinant HKDC1, G6PDH/diaphorase resazurin coupled fluorescence;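 active means inhibition above about 35% when tested at 20 µM, limit read from the data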;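 further: plate controls were DMSO wells with enzyme for no effect and DMSO wells lacking enzyme for full effect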
Target sequence (Q2TB90 whole entry, looked up): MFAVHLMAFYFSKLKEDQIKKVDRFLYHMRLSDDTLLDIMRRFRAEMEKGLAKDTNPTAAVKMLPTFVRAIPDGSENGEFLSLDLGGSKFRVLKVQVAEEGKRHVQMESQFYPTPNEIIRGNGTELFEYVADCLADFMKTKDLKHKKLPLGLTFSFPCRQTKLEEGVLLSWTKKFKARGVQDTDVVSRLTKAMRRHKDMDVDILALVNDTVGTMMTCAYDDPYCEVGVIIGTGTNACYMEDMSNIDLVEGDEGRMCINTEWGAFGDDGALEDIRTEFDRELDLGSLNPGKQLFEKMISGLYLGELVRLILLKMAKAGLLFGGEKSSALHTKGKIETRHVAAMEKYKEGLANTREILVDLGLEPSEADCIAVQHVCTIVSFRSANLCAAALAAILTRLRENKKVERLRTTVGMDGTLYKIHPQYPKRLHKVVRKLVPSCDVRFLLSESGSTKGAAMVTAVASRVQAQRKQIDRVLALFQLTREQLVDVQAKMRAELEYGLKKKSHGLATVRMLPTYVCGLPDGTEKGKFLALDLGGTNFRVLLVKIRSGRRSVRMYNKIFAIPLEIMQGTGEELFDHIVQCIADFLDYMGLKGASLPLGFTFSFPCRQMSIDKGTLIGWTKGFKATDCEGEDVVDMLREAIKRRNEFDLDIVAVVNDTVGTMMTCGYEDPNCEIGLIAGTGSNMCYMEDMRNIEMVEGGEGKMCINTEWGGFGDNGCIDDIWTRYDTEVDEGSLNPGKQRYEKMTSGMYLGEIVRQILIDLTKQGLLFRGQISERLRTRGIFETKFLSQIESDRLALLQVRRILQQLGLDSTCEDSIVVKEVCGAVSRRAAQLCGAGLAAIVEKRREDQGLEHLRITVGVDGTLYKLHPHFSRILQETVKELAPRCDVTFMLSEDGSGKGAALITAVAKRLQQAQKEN
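Material – in-house recombinant HK5 (HKDC1) enzyme · Quantity – HKDC1 at 5 µg/mL · Buffer or medium – pH 8.0 Tris buffer with 10 mM MgCl2 · Reagent – glucose with 1 mM ATP · Dosing – single 20 µM dose · Times – reaction time 90 min, room temperature, protected from light · Technique – resorufin fluorescence at 613 nm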
PfG6PD confirm: PfG6PD inhibition, single-dose confirmed; shares compounds with PfGluPho inh; recombinant PfGluPho, NADPH-diaphorase-resazurin fluorescence; inhibition, % at 20 µM; hit rate 34% among 2,400;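 active means inhibition of at least 50% at 20 µM in any single replicate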;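 further: 0% = DMSO with substrate and 100% = DMSO lacking glucose-6-phosphate substrate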
Diaphorase 10uM: counter-screen for P. falciparum G6PD inhibitors: diaphorase inhibitors, oxidizers; shares compounds with PfGluPho inh; diaphorase-coupled resazurin reduction, fluorescence, NADPH 10 uM; inhibition, % at 20 µM; hit rate 39% among 820;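 active means average inhibition reaching 50% or more with the compound at 20 µM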;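 further: resorufin red fluorescence formed as diaphorase reduces resazurin using NADPH; 0% = DMSO with enzyme and 100% = DMSO without enzyme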
Diaphorase 30uM: counter-screen for P. falciparum G6PD inhibitors: diaphorase inhibitors, oxidizers; shares compounds with PfGluPho inh; Diaphorase/resazurin coupled assay, resorufin fluorescence, 30 uM NADPH; inhibition, % at 20 µM; hit rate 29% among 820;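 active means inhibition averaging 50% or more, tested at 20 µM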;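 further: 0% = DMSO with enzyme and 100% = DMSO wells lacking diaphorase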
Starred values were filed as active, the others as inactive.

For CCCCc1nnc(NC(=O)CCN2C(=O)C3CC=CCC3C2=O)s1 (stereo not given) the results were PfGluPho inh -6, Neddyl block 7 and HKDC1 inhibitor 0.
Screening Cc1ccc(N2CCN(C(=S)c3ccc(-c4ccccc4[N+](=O)[O-])o3)CC2)cc1 returned PfM18AAP inh 7, PfGluPho inh 60*, Neddyl block -3, HKDC1 inhibitor 11 and PfG6PD confirm 29.
Screening Cc1cc(Nc2ccc(C)c(Cl)c2)nc(N2CCOCC2)n1 returned PfM18AAP inh 0, PfGluPho inh 66*, Neddyl block 28, HKDC1 inhibitor -2 and PfG6PD confirm 8.
Screening O=C(O)CCCCCCCCCCCNC(=O)NC12CC3CC(CC(C3)C1)C2 returned PfGluPho inh -13, Neddyl block 5 and HKDC1 inhibitor 9.
Screening O=C(Nc1ccc(C(O)(C(F)(F)F)C(F)(F)F)cc1)c1ccc(Cl)c([N+](=O)[O-])c1 returned PfM18AAP inh 9, PfGluPho inh 63*, Neddyl block -16, HKDC1 inhibitor 7 and PfG6PD confirm -10.
For O=C1CCCC2=C1C(c1ccc(Cl)cc1)C1C(=O)c3ccccc3C1=N2 (stereo not given) the results were PfM18AAP inh 1, PfGluPho inh 72*, Neddyl block -41, HKDC1 inhibitor -1 and PfG6PD confirm 36.
`CC(C)(C)OC(=O)N1CCC(C(=O)Nc2ccc(C(=O)NCCc3ccccc3)cc2)CC1` gave PfGluPho inh -5, Neddyl block -4 and HKDC1 inhibitor -3.
COc1ccc(NC(=O)c2cccc3ccccc23)cc1OC was read as PfGluPho inh 3 and Neddyl block -6.
For CC(=O)Oc1ccc(N(C(C)=O)S(=O)(=O)c2cccs2)cc1 the results were PfM18AAP inh 2, PfGluPho inh 1, Neddyl block 0 and HKDC1 inhibitor -6.
O=C(c1ccco1)N1CCN(C(=S)Nc2ccc(F)c(Cl)c2)CC1 was read as PfM18AAP inh 4, PfGluPho inh 12, Neddyl block 11 and HKDC1 inhibitor 3.
Oc1ccc(/C=N/N2CCOCC2)c(O)c1O was read as PfM18AAP inh 34*, PfGluPho inh 87*, Neddyl block -12, HKDC1 inhibitor 1 and PfG6PD confirm 48.
Screening CC1CCN(C(=S)c2ccccc2O)CC1 returned PfM18AAP inh -51, PfGluPho inh 64*, Neddyl block 6, HKDC1 inhibitor 2 and PfG6PD confirm 17.
Screening N#Cc1c(N)nc2c(c1-c1cccnc1)CCCCC2 returned PfM18AAP inh -1, PfGluPho inh -13, Neddyl block 19 and HKDC1 inhibitor -3.
`CC(C)c1ccc(N=C2N=C(N)c3ccccc32)cc1` gave PfM18AAP inh -6, PfGluPho inh 59*, Neddyl block -20, HKDC1 inhibitor 0 and PfG6PD confirm 30.
Screening Cc1cc(C(=O)N2CCN(c3ncccc3C#N)CC2)no1 returned PfM18AAP inh 0, PfGluPho inh -2, Neddyl block 29 and HKDC1 inhibitor -7.
CCOc1ccccc1N(CC(=O)N/N=C/c1cc(Br)ccc1OC)S(C)(=O)=O was read as PfM18AAP inh 4, PfGluPho inh 118*, Neddyl block -9, HKDC1 inhibitor 1, PfG6PD confirm 72*, Diaphorase 10uM 70* and Diaphorase 30uM 56*.
CC(C)=CCOc1ccc2ccc(=O)oc2c1 was read as PfM18AAP inh 10, PfGluPho inh 3 and HKDC1 inhibitor -4.
OCCn1ccc(-c2ccccc2OCc2ccc(F)cc2)n1 was read as PfM18AAP inh -5, PfGluPho inh 11, Neddyl block 0 and HKDC1 inhibitor 6.
CC(C)(C)Nc1nc(-c2ccc3c(c2)CCN3C(=O)C2CC2)cs1 was read as PfM18AAP inh 10, PfGluPho inh 70*, Neddyl block 5, HKDC1 inhibitor -12 and PfG6PD confirm 17.
NS(=O)(=O)c1ccc(N=C2C(=O)Nc3ccccc32)cc1 was read as PfM18AAP inh -2, PfGluPho inh -18, Neddyl block -4 and HKDC1 inhibitor 5.
For CC(=O)c1c(C)oc2ccc(NS(=O)(=O)c3ccc(O)c(C(=O)O)c3)cc12 the results were PfM18AAP inh 21, PfGluPho inh -34, Neddyl block 10 and HKDC1 inhibitor 0.

Source: PubChem
